From ChEMBL document CHEMBL1141526, “3-Amino-1,5-benzodiazepinones: potent, state-dependent sodium channel blockers with anti-epileptic activity” (Bioorg Med Chem Lett, 2008) come the findings set out here.

The structures appear in SMILES notation. Active and inactive are the calls of the source. No cut-off for these calls is given here.

Series [1] has as its system hERG (Potassium voltage-gated channel subfamily H member 2, Homo sapiens). The series can be described thus: Displacement of [35S]MK-0499 from human hERG potassium channel at 10 uM. (In general: In a radioligand displacement assay an active substance lowers the binding of a labelled ligand.)
The test system is the same in series [2]. The series is described as follows: Displacement of [35S]MK-0499 from human hERG potassium channel at 1 uM.
In series [3] the target is T1, Sodium channel protein type 9 subunit alpha (Homo sapiens, UniProt Q15858). The series is described as follows: Inhibition of human Nav1.7 sodium channel expressed in HEK293 cells by FRET assay. The format is cell-based. In a few lines: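 HEK-293 cells stably expressing hNav1.7 were used in a functional membrane-potential assay. Channel block was read as FRET between two membrane-associated dyes; the value is reported as IC50.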
Target sequence in this assay (Q15858 whole entry): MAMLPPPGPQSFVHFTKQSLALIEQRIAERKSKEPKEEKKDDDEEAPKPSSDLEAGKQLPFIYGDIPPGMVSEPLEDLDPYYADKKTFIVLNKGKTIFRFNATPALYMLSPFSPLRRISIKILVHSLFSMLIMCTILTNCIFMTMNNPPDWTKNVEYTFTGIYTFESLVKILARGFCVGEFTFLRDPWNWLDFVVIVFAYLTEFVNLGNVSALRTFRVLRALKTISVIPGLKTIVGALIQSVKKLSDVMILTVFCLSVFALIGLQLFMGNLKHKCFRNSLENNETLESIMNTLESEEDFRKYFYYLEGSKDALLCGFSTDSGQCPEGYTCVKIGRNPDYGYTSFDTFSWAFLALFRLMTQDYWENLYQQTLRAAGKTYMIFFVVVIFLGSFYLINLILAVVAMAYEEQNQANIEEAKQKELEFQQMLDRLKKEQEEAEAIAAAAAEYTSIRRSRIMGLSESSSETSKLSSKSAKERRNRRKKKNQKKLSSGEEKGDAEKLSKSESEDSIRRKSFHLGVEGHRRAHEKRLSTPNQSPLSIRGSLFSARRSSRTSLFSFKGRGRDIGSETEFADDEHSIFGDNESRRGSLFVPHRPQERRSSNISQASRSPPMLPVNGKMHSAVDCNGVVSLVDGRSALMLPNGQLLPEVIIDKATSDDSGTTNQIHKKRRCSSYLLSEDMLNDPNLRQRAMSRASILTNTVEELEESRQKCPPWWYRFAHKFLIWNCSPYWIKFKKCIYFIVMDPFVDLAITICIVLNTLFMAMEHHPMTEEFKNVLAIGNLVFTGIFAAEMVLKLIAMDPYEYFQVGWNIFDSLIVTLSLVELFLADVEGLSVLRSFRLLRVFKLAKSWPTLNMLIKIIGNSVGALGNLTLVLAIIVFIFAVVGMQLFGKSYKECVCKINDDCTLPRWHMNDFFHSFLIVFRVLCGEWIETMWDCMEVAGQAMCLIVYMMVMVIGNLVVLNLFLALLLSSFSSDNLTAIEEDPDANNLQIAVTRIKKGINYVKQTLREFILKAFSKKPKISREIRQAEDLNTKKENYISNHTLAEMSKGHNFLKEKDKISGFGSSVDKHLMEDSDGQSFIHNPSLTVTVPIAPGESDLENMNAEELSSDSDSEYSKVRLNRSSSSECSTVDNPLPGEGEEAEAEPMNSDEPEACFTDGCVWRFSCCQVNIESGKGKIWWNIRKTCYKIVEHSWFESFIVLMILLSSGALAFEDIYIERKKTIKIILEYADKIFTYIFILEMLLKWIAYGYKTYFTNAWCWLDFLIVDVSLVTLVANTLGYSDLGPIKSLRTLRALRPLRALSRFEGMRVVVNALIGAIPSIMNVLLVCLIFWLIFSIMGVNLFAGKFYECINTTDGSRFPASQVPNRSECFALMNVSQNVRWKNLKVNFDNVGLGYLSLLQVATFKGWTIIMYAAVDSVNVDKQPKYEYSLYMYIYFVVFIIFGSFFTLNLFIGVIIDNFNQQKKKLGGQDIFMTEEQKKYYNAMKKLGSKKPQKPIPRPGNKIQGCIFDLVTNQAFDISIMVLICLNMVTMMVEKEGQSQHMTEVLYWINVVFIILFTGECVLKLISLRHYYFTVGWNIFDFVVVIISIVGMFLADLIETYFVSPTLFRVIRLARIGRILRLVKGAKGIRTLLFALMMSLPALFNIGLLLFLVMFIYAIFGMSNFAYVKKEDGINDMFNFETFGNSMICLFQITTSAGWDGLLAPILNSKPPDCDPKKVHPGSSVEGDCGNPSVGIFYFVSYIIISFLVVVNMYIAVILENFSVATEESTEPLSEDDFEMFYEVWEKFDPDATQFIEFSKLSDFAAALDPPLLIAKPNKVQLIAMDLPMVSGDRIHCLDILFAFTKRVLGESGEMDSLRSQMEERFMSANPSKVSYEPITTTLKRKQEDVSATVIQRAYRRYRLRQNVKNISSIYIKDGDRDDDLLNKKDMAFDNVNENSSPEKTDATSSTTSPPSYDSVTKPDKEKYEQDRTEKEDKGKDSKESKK

Series [4] is described as follows: Clearance in Sprague-Dawley rat at 1.0 mg/kg, iv. Type of series: ADME, organism-based. Set-up: dose 1 mg/kg, route intravenous. As to conditions: in vivo. In a few lines: (§1)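 Fasted male Sprague–Dawley rats (n = 3 per route) received 1.0 mg/kg iv through a femoral vein cannula or 3.0 mg/kg po by gavage. Compound was formulated at 1.5 mg/mL in PEG300/water or DMSO/PEG300/water. Serial blood sampled at 5 min (iv only), 15 and 30 min, and 1, 2, 4, 6, 8 h. Plasma was acetonitrile-precipitated and measured by LC–MS/MS.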

The nature of series [5]: Oral bioavailability in Sprague-Dawley rat at 3.0 mg/kg. Type of series: ADME, organism-based. Conditions: in vivo. In a few lines: as §1
Series [6] is described as follows: Cmax in Sprague-Dawley rat at 3.0 mg/kg, po. As to conditions: in vivo.
A short description of series [7]: Half life in Sprague-Dawley rat at 1.0 mg/kg, iv. Type of series: ADME, organism-based. Set-up: dose 1 mg/kg, route intravenous. As to conditions: in vivo. Summed up: as §1
The test system of the next series is Mus musculus. The series can be described thus: Anticonvulsant activity in C57BL6J mouse assessed as prevention of shock-induced tonic-clonic seizures at 3 mg/kg, po after 30 mins. The format is functional. As to conditions: for ED50: 0.5 h. Summed up: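 Male C57BL6J mice, 14 weeks old. Dosed 3 mg/kg by gavage in 5% EtOH + 10% Tween 80 + 85% water, sonicated, 2 mL/kg. Maximal electroshock via auricular electrodes 30 min post-dose: 100 Hz, 0.7 ms pulse width, 0.5 s duration, 18 mA. Read-out was protection from tonic–clonic seizures; n = 10.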

The target in series [8] is T1, Sodium channel protein type 9 subunit alpha. Conditions: HEK293.
Target sequence in this assay (Q15858 whole entry, looked up): as the sequence (Q15858 whole entry) above
For series [9] the target is unchanged. The series can be described thus: Inhibition of human Nav1.7 sodium channel expressed in HEK293 cells at a membrane potential of -70 mV by whole cell voltage clamp technique. Type of series: cell-based. In a few lines: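 Whole-cell voltage clamp on HEK-293 cells stably expressing hNav1.7. Peak current evoked by 20 ms depolarizations from −70 mV. Bath: 40 mM NaCl, 120 mM NMDG–Cl, 1 mM KCl, 2.7 mM CaCl2, 0.5 mM MgCl2, 10 mM NMDG–Hepes, pH 7.4. Pipette: Cs–methanesulfonate/CsCl/CsF/BAPTA-based, pH 7.4. Junction potentials (<4 mV) were not corrected.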
Target sequence in this assay (Q15858 whole entry): as above

For series [10] the target is unchanged. Conditions: HEK293, 1 uM.
Target sequence in this assay (Q15858 whole entry, looked up): as the sequence (Q15858 whole entry) above

The term inhibition denotes the share of the control response that was lost under treatment. High values mean a strong effect, low ones a weak effect. The term IC50 denotes the point on the concentration scale where inhibition reaches its midpoint. Regarding `CN1C(=O)[C@H](NC(=O)[C@@H](Cc2ccccc2F)NC(=O)OC(C)(C)C)CN(CC2CCC2)c2ccccc21`, the inhibition was determined as 65% in series [1] and 20% in series [2]. Half-maximal inhibition in series [3] (IC50) was put at 81 nM.
As usually defined, the clearance is a measure of how efficiently the substance is removed, as volume per time. Low values mean a low capacity for elimination, high ones a high capacity for elimination. The bioavailability is dose-corrected exposure relative to a reference, in per cent. A high value points to much systemic uptake. What is called Cmax is the maximum level reached in the sampled fluid or tissue. A word on the half-life: it is the time in which the quantity being followed falls by half. Low values mean fast loss, high ones slow loss. Regarding `CC(C)N1C(=O)[C@H](NC(=O)[C@@H](Cc2ccccc2C(F)(F)F)NC(=O)OC(C)(C)C)CN(CC2CC2)c2ccccc21`, in [4], the clearance was found to be 23 mL/min/kg. The same molecule displayed a bioavailability in [5] of 9%. Besides, in series [3], half-maximal inhibition (IC50) required 149 nM. For the same molecule, the Cmax in series [6] worked out at 150 nM. For the same molecule, in [7], the half-life was 150 min.
On to `CC(C)N1C(=O)[C@H](NC(=O)[C@@H](Cc2ccccc2F)NC(=O)OC(C)(C)C)CN(CC2CC2)c2ccccc21` (stereo in doubt; 14) [listing 1 of 2 here], for which the IC50 in [3] (hek293) came out at 102 nM.
Turning to `CC(C)(C)OC(=O)N[C@H](Cc1ccccc1F)C(=O)N[C@@H]1CN(CC2CC2)c2ccccc2N(CC(F)(F)F)C1=O`, the inhibition turned out to be 20% in [1] and 7% in [2]. This molecule also returned an IC50 in [3] of 101 nM.
For the molecule `CN1C(=O)[C@H](NC(=O)[C@@H](Cc2ccccc2F)NC(=O)OC(C)(C)C)CNc2ccccc21`, the inhibition came to 25% in [1] and 0% in series [2]. The molecule further displayed an IC50 in series [3] of 409 nM.
`CC(C)N1C(=O)[C@H](NC(=O)[C@@H](Cc2ccccc2OC(F)(F)F)NC(=O)OC(C)(C)C)CN(CC2CC2)c2ccccc21` registered an inhibition in series [1] of 35%. The same molecule showed a clearance in [4] of 30 mL/min/kg. The bioavailability in series [5] was 4%. This molecule registered an IC50 in [3] of 75 nM. Besides, in series [6], the Cmax came to 40 nM. The half-life in series [7] was 144 min.
In the case of `CC(C)(C)OC(=O)N[C@H](Cc1ccccc1OC(F)(F)F)C(=O)N[C@@H]1CN(CC2CC2)c2ccccc2N(CC(F)(F)F)C1=O`, half-maximal inhibition in [3] (IC50) required 73 nM.
The ED50 is the midpoint of the dose-response relation. Take `Nc1nnc(-c2cccc(Cl)c2Cl)c(N)n1` [LAMOTRIGINE]: in the series with Mus musculus, the ED50 was found to be 2.2 mg/kg.
With `CC(C)N1C(=O)[C@H](NC(=O)[C@@H](Cc2ccccc2F)NC(=O)OC(C)(C)C)CN(CC2CC2)c2ccccc21` (stereo in doubt; 14) [listing 2 of 2 here], the figures for the inhibition in series [1] and in series [2] were 33% and 7%, respectively.
Regarding `CC(C)(C)OC(=O)N[C@H](Cc1cc(C(F)(F)F)ccc1C(F)(F)F)C(=O)N[C@@H]1CN(CC2CC2)c2ccccc2N(CC(F)(F)F)C1=O`, the inhibition in series [1] stood at 6%. The molecule further yielded a concentration for half-maximal inhibition (IC50) in series [3] of 120 nM.
As to `CN1C(=O)[C@H](NC(=O)[C@@H](Cc2ccccc2F)NC(=O)OC(C)(C)C)CN(CC2CCCCC2)c2ccccc21`, the inhibition amounted to 43% in [1] and 17% in [2]. Moreover, the IC50 in series [3] amounted to 188 nM.
`CN1C(=O)[C@H](NC(=O)[C@@H](Cc2ccccc2F)NC(=O)OC(C)(C)C)CN(CC2CC2)c2ccccc21` registered a concentration for half-maximal inhibition (IC50) in [3] of 49 nM.
On to `CC(C)N1C(=O)[C@H](NC(=O)[C@@H](Cc2cccc(F)c2)NC(=O)OC(C)(C)C)CN(CC2CC2)c2ccccc21`, for which, in series [1], the inhibition came to 17%. This molecule also displayed an IC50 in series [3] of 96 nM.
In series [1], `CC(C)N1C(=O)[C@H](NC(=O)[C@@H](Cc2ccccc2)NC(=O)OC(C)(C)C)CN(CC2CC2)c2ccccc21` came in with an inhibition of 42%. Also, half-maximal inhibition in [3] (IC50) was put at 52 nM.
With `CN1C[C@@H](NC(=O)[C@@H](Cc2ccccc2F)NC(=O)OC(C)(C)C)C(=O)N(C)c2ccccc21`, the figures for the inhibition in series [1] and in series [2] were 7% and 0%, respectively. In addition, the 50% inhibitory concentration (IC50) in [3] came to 142 nM.
Take `CC(C)N1C(=O)[C@H](NC(=O)[C@@H](Cc2ccccc2F)NC(=O)OC(C)(C)C)CN(CC2CC2)c2ccccc21` (stereo in doubt; 22) [listing 1 of 2 here]: the inhibition in series [1] worked out at 32%.
Molecule `CC(C)(C)OC(=O)N[C@H](Cc1ccccc1C(F)(F)F)C(=O)N[C@@H]1CN(CC2CC2)c2ccccc2N(CC(F)(F)F)C1=O` showed an inhibition in [1] of 11%. The clearance in series [4] was determined as 51 mL/min/kg. The bioavailability in [5] was 10%. This molecule also showed a half-inhibitory concentration (IC50) in [3] of 131 nM. The molecule further returned a Cmax in series [6] of 60 nM. Moreover, the half-life in series [7] was 144 min.
`CN1C(=O)[C@H](NC(=O)[C@@H](Cc2ccccc2F)NC(=O)OC(C)(C)C)CN(Cc2ccccc2)c2ccccc21`: the inhibition is 84% in series [1] and 14% in series [2]. The molecule further had an IC50 in series [3] of 25 nM.
With `CN1C(=O)[C@H](NC(=O)[C@@H](Cc2ccccc2F)NC(=O)OC(C)(C)C)CN(CC(F)(F)F)c2ccccc21`, the inhibition in series [1] amounted to 62%; in [2], 36%. For the same molecule, the IC50 in series [3] came out at 47 nM.
`CC(C)N1C(=O)[C@H](NC(=O)[C@@H](Cc2ccc(F)cc2)NC(=O)OC(C)(C)C)CN(CC2CC2)c2ccccc21`: the IC50 in [3] worked out at 196 nM.
For `CC(C)N1C(=O)[C@H](NC(=O)[C@@H](Cc2ccccc2F)NC(=O)OC(C)(C)C)CN(CC2CC2)c2ccccc21` (stereo in doubt; 22) [listing 2 of 2 here], in [3], the half-inhibitory concentration (IC50) was 102 nM.
For the molecule `NC(=O)N1c2ccccc2C=Cc2ccccc21` [CARBAMAZEPINE], in the series on Mus musculus, the 50% effective dose (ED50) stood at 3.4 mg/kg.
`CC(C)(C)OC(=O)N[C@H](Cc1cccc(F)c1)C(=O)N[C@@H]1CN(CC2CC2)c2ccccc2N(CC(F)(F)F)C1=O` gave an inhibition in [1] of 17%. Moreover, the concentration for half-maximal inhibition (IC50) in series [3] was 142 nM.
With `CC(C)(C)OC(=O)N[C@H](Cc1ccc(F)cc1)C(=O)N[C@@H]1CN(CC2CC2)c2ccccc2N(CC(F)(F)F)C1=O`, the IC50 in series [3] stood at 219 nM.
What is called Ki is the equilibrium dissociation constant of an inhibitor or competing ligand from its target. Read a low Ki as higher affinity. Turning to `CC(C)(C)OC(=O)N[C@H](Cc1ccccc1)C(=O)N[C@@H]1CN(CC2CC2)c2ccccc2N(CC(F)(F)F)C1=O`, in the series on Mus musculus, the outcome was Active. This molecule yielded a clearance in [4] of 48 mL/min/kg. The molecule also showed a bioavailability in [5] of 5%. Further, the IC50 in series [3] came to 30 nM. In series [8], this molecule had a Kr of more than 5 µM. Moreover, the maximum concentration (Cmax) in [6] was 30 nM. This molecule also showed a half-life in series [7] of 186 min. Further, in series [9], the IC50 came out at 1.54 nM and the Ki worked out at 0.63 nM. The same molecule gave an inhibition in series [10] of less than 10%.
As to `CC(C)N1C(=O)[C@H](NC(=O)[C@@H](Cc2c(F)cccc2F)NC(=O)OC(C)(C)C)CN(CC2CC2)c2ccccc21`, in [1], the inhibition stood at 25%. Also, the IC50 in [3] is 97 nM.
